Laboratory results as given in ChEMBL document CHEMBL2040751, “Discovery of PF-04449913, a Potent and Orally Bioavailable Inhibitor of Smoothened” (ACS Med Chem Lett, 2012).
≈ marks a conversion by molar mass, not a printed value.

Legend:
[1] = Chemical solubility of the compound in PBS at pH 6.5; type: physicochemical
[2] = Chemical solubility of the compound in SGN at pH 1.2; type: physicochemical
[3] = Aqueous solubility of the compound; type: physicochemical; conditions: buffer
[4] = molecular target: Protein smoothened (Mus musculus) (UniProt P56726); assay: Potency ratio, ratio of IC50 for compound to IC50 for compound 1 in mouse C3H10T1/2 cells by SMO/SHH transient transcriptional activation based Gli-luciferase reporter assay; type: cell-based; conditions: C3H 10T1/2
Protein smoothened = Protein smoothened (Mus musculus, UniProt P56726); assay: Inhibition of Smo in mouse C3H10T1/2 cells using human recombinant SHH assessed as effect on SMO/SHH transient transcriptional activation after 20 hrs by Gli-luciferase reporter assay; type: cell-based, C3H 10T1/2
[5] = Intrinsic clearance in rat microsomes; type: ADME, Microsome
[6] = Oral bioavailability in dog at 3 mg/kg; type: ADME, organism-based, Canis lupus familiaris; conditions: in vivo
Procedure, shortened: (§1)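 In dogs, the IV dose was 0.5 mg/kg in solution in 10% EtOH/20% PEG400/70% PBS. The oral dose was 3 mg/kg in methylcellulose in water.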

Cytochrome P450 1A2 = molecular target: T1, Cytochrome P450 1A2 (Homo sapiens, UniProt P05177); assay: Inhibition of CYP1A2; type: ADME
T1 sequence (P05177 whole entry): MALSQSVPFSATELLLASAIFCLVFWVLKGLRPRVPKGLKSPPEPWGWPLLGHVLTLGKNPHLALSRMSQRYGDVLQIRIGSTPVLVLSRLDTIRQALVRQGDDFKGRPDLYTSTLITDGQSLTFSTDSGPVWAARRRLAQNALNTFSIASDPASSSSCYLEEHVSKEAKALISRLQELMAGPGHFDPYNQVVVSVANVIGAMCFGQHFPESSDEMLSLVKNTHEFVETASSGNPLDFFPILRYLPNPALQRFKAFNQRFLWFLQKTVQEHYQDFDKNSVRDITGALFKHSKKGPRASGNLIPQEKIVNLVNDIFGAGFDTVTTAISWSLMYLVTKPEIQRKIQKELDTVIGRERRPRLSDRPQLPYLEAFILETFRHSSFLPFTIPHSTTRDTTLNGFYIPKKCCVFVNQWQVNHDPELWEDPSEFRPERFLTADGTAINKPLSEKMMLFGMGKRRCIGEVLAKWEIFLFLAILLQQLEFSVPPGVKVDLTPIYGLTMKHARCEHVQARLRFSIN

[7] = Apparent permeability of the compound across apical to basolateral side in human Caco2 cells; type: ADME, cell-based; conditions: Caco-2
[8] = Intrinsic clearance in dog microsomes; type: ADME, Canis lupus familiaris, Microsome
[9] = Clearance in rat at 1 mg/kg, iv and 1 mg/kg, po; type: ADME, organism-based; conditions: in vivo
Procedure, shortened: (§2)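 Rats received 1 mg/kg IV as a solution in 10% EtOH/20% PEG400/70% PBS. A separate group received 1 mg/kg orally in methylcellulose in water.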

[10] = Dissociation constant, pKa of the compound; type: physicochemical
[11] = Half life in dog at 0.5 mg/kg, iv and 3 mg/kg, po; type: ADME, organism-based, Canis lupus familiaris; conditions: in vivo; procedure, shortened: as §1
Cytochrome P450 2C9 = Cytochrome P450 2C9 (Homo sapiens, UniProt P11712); assay: Inhibition of CYP2C9; type: ADME
Cytochrome P450 2C19 = Cytochrome P450 2C19 (Homo sapiens, UniProt P33261); assay: Inhibition of CYP2C19; type: ADME
[12] = Half life in rat at 1 mg/kg, iv and 1 mg/kg, po; type: ADME, organism-based; conditions: in vivo; procedure, shortened: as §2
[13] = Lipophilicity, log D of the compound; type: physicochemical; conditions: octanol/water
[14] = Apparent permeability of the compound across basolateral to apical side in human Caco2 cells; type: ADME, cell-based; conditions: Caco-2
[15] = Volume of distribution at steady state in rat at 1 mg/kg, iv and 1 mg/kg, po; type: ADME, organism-based; conditions: in vivo, read-out: Vdss; procedure, shortened: as §2
Cytochrome P450 3A4 = Cytochrome P450 3A4 (Homo sapiens, UniProt P08684); assay: Inhibition of CYP3A4; type: ADME
[16] = Intrinsic clearance in human microsomes; type: ADME, Microsome
[17] = Percentage unbound in rat plasma; type: ADME, cell-free
[18] = Induction of genotoxicity in micronucleus by micronucleus test
[19] = Fraction unbound in human liver microsomes; type: ADME, Microsome
[20] = Fraction unbound in rat liver microsomes; type: ADME, Microsome
[21] = Percentage unbound in human plasma; type: ADME, cell-free
Cytochrome P450 2C8 = molecular target: T2, Cytochrome P450 2C8 (Homo sapiens, UniProt P10632); assay: Inhibition of CYP2C8; type: ADME
T2 sequence (P10632 whole entry): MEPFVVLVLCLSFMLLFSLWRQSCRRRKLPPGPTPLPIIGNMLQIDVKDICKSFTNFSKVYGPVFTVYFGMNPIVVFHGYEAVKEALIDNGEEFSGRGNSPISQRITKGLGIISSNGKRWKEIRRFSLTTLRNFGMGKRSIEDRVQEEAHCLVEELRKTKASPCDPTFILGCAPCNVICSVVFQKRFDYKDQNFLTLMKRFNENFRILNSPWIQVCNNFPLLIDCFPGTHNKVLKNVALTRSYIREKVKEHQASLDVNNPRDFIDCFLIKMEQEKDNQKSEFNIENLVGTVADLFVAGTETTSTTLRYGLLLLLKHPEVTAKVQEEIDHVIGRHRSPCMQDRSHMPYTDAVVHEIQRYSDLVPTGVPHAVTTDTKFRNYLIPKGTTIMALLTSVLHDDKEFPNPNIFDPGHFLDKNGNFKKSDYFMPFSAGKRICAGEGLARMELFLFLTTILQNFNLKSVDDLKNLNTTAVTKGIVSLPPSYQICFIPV

Salmonella typhimurium = assay: Induction of genotoxicity in Salmonella typhimurium by Ames test; type: toxicity, organism-based; conditions: salmonella enterica subsp. enterica serovar typhimurium
[22] = Fraction unbound in dog liver microsomes; type: ADME, Canis lupus familiaris, Microsome
[23] = Volume of distribution at steady state in dog at 0.5 mg/kg, iv and 3 mg/kg, po; type: ADME, organism-based, Canis lupus familiaris; conditions: in vivo, read-out: Vdss; procedure, shortened: as §1
[24] = Clearance in dog at 0.5 mg/kg, iv and 3 mg/kg, po; type: ADME, organism-based, Canis lupus familiaris; conditions: in vivo; procedure, shortened: as §1
[25] = Oral bioavailability in rat at 1 mg/kg; type: ADME, organism-based; conditions: in vivo; procedure, shortened: as §2
Cytochrome P450 2D6 = Cytochrome P450 2D6 (Homo sapiens, UniProt P10635); assay: Inhibition of CYP2D6; type: ADME
[26] = Percentage unbound in dog plasma; type: ADME, cell-free, Canis lupus familiaris
[27] = Plasma clearance in rat at 2 mg/kg, iv dosed in 20% PEG400/80% H2O; type: ADME, organism-based; set-up: dose 2 mg/kg, route intravenous
Procedure, shortened: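 Single IV dose of 2 mg/kg formulated in 20% PEG400/80% H2O. Plasma clearance was determined.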

[28] = Oral bioavailability in rat at 5 mg/kg dosed in 0.5% methylcellulose in water; type: ADME, organism-based; conditions: in vivo
Procedure, shortened: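 Oral dosing at 5 mg/kg, formulated in 0.5% methylcellulose in water.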

[29] = Free intrinsic clearance in human microsomes; type: ADME, Microsome
[30] = Drug excretion in rat urine at 2 mg/kg, iv; type: ADME, organism-based; set-up: dose 2 mg/kg, route intravenous; conditions: read-out: Drug excretion
[31] = Oral bioavailability in dog at 5 mg/kg; type: ADME, organism-based, Canis lupus familiaris; conditions: in vivo
[32] = Drug excretion in rat bile at 2 mg/kg, iv; type: ADME, organism-based; set-up: dose 2 mg/kg, route intravenous; conditions: read-out: Drug excretion
[33] = Plasma clearance in dog; type: ADME, organism-based, Canis lupus familiaris
[34] = Fraction absorbed in dog at 5 mg/kg, po; type: ADME, organism-based, Canis lupus familiaris; set-up: dose 5 mg/kg, route oral; conditions: in vivo

Protein smoothened (Mus musculus), sequence (P56726 whole entry): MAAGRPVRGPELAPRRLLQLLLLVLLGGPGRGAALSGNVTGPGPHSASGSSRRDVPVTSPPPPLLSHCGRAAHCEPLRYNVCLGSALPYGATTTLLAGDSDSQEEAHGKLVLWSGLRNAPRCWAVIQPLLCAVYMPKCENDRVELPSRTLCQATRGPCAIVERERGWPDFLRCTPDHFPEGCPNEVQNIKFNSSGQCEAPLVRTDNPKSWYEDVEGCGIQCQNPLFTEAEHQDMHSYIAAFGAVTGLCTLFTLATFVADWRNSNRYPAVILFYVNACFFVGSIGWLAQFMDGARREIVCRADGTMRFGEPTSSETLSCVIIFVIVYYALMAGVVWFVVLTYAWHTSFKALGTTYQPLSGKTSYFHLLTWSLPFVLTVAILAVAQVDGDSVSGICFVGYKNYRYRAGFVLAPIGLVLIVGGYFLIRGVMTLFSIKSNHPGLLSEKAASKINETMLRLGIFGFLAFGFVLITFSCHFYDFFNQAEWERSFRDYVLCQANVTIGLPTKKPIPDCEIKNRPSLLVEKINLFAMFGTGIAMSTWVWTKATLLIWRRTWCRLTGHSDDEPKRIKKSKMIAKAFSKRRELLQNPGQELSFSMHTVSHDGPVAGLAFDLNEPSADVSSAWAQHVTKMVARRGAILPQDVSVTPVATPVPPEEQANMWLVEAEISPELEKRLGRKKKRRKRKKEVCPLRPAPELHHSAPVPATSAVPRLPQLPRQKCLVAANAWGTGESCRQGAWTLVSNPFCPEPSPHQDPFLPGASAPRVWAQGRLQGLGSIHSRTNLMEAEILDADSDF
Protein smoothened, sequence (P56726 whole entry): as above
Cytochrome P450 3A4, sequence (P08684 whole entry): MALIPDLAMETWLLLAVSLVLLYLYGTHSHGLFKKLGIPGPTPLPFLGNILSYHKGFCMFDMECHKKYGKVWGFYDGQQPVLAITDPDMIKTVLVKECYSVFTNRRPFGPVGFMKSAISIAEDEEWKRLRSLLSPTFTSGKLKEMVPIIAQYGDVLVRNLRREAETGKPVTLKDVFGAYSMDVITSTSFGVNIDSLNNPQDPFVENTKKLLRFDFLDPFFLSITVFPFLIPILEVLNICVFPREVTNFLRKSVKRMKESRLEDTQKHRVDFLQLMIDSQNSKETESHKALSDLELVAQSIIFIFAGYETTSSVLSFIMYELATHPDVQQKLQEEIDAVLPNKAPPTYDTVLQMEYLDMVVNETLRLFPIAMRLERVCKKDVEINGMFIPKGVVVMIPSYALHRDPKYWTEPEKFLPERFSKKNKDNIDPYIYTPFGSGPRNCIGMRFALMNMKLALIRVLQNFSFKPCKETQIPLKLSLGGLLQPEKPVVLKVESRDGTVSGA
Cytochrome P450 2D6, sequence (P10635 whole entry): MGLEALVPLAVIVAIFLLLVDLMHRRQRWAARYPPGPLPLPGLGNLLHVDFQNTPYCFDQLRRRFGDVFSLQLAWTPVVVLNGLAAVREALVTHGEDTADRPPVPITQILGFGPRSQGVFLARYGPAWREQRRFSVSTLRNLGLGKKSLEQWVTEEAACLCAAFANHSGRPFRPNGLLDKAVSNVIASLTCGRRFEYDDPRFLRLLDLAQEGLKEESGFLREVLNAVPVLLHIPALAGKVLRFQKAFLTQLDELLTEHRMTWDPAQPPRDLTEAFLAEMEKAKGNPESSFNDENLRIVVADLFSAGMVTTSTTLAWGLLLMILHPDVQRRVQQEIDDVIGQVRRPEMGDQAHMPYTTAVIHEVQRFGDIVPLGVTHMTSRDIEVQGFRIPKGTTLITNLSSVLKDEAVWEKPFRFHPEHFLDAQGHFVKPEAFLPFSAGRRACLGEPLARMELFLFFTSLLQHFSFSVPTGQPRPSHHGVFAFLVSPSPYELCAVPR
Cytochrome P450 2C9, sequence (P11712 whole entry): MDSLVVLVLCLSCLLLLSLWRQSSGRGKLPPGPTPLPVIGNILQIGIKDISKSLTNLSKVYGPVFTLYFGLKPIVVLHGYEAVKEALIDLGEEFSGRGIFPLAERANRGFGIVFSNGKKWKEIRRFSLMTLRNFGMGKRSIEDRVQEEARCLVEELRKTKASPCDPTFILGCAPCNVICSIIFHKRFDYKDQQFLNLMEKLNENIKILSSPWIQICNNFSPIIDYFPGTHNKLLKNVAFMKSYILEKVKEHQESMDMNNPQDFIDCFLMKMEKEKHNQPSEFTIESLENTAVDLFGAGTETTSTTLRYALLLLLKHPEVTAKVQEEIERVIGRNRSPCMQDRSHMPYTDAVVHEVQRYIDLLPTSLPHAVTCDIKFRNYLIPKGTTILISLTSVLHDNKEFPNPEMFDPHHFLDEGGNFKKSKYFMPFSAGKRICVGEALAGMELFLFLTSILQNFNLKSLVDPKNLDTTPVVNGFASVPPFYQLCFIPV
Cytochrome P450 2C19, sequence (P33261 whole entry): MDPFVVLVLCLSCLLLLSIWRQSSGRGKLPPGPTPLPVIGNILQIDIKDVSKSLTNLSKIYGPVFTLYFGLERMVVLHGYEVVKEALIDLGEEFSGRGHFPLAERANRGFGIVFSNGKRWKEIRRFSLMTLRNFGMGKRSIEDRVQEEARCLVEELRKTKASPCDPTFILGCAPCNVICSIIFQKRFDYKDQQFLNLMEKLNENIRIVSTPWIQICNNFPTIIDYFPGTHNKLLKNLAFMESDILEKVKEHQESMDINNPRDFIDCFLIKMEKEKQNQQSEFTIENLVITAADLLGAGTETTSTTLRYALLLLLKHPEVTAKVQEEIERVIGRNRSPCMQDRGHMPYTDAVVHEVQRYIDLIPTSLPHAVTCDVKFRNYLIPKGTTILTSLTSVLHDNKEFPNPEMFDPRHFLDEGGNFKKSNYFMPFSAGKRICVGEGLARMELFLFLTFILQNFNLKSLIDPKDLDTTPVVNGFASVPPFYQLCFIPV

Structure (SMILES): CN1CC[C@@H](NC(=O)Nc2ccc(C#N)cc2)C[C@@H]1c1nc2ccccc2[nH]1.Cl.O
- solubility [1]: 1150 µg/mL
- solubility [2]: > 69000 µg/mL
- solubility [3]: 20 µg/mL

Structure (SMILES): CN1CC[C@@H](NC(=O)Nc2ccc(C#N)cc2)C[C@@H]1c1nc2ccccc2[nH]1
- Ratio IC50 [4]: > 50

Structure (SMILES): CN1CC[C@@H](NC(=O)Nc2ccc(C(F)(F)F)cc2)C[C@@H]1c1nc2ccccc2[nH]1
- Ratio IC50 [4]: > 50
- IC50 (Protein smoothened): 0.005 µM

Structure (SMILES): CN1CC[C@@H](NC(=O)Nc2ccc(C#N)cc2)C[C@@H]1c1nc2ccccc2[nH]1 [GLASDEGIB]
- CLint scaled [5]: 67 mL/min/kg
- bioavailability [6]: 68%
- IC50 (Cytochrome P450 1A2): > 30 µM
- Papp A→B [7]: 5.98 ×10⁻⁶ cm/s
- CLint scaled [8]: < 14 mL/min/kg
- clearance [9]: 31 mL/min/kg
- pKa [10]: 6
- half-life [11]: 2.9 h
- IC50 (Cytochrome P450 2C9): > 30 µM
- IC50 (Cytochrome P450 2C19): > 30 µM
- half-life [12]: 1.4 h
- IC50 (Protein smoothened): 0.005 µM
- logD [13]: 2.48
- Papp B→A [14]: 15.6 ×10⁻⁶ cm/s
- Vd [15]: 4.8 L/kg
- IC50 (Cytochrome P450 3A4): > 30 µM
- CLint scaled [16]: 6.3 mL/min/kg
- fraction unbound [17]: 0.109
- Activity [18]: Non-toxic
- fraction unbound [19]: 0.61
- fraction unbound [20]: 0.57
- fraction unbound [21]: 0.091
- IC50 (Cytochrome P450 2C8): > 30 µM
- Activity (Salmonella typhimurium): Non-toxic
- fraction unbound [22]: 0.54
- Vd [23]: 4.3 L/kg
- clearance [24]: 3.9 mL/min/kg
- bioavailability [25]: 33%
- IC50 (Cytochrome P450 2D6): > 30 µM
- fraction unbound [26]: 0.141

Structure (SMILES): CN1CC[C@@H](NC(=O)Nc2ccc(Cl)cc2)C[C@@H]1c1nc2ccccc2[nH]1
- Ratio IC50 [4]: > 50
- IC50 (Protein smoothened): 0.02 µM

Structure (SMILES): O=C(N[C@@H]1CCC[C@H](c2nc3ccccc3[nH]2)C1)c1ccc2c(c1)OCCO2
- Ratio IC50 [4]: 18
- clearance [27]: 33 mL/min/kg
- Papp A→B [7]: 85 ×10⁻⁶ cm/s
- IC50 (Protein smoothened): 0.088 µM
- Papp B→A [14]: 65 ×10⁻⁶ cm/s
- bioavailability [28]: 4%
- solubility [3]: 37 µg/mL (≈ 98 µM)

Structure (SMILES): O=C(Nc1cccc(-c2nc3ccccc3[nH]2)c1)c1ccc2c(c1)OCCO2
- clearance [27]: 25 mL/min/kg
- IC50 (Protein smoothened): 0.005 µM
- CL free [29]: 0.314 mL/min/kg
- fraction unbound [17]: < 0.01
- fraction unbound [21]: < 0.01
- solubility [3]: 0.1 µg/mL (≈ 0.269 µM)
- fraction unbound [26]: < 0.01

Structure (SMILES): CN1CC[C@@H](NC(=O)Nc2cccnc2)C[C@@H]1c1nc2ccccc2[nH]1
- Ratio IC50 [4]: > 50
- IC50 (Protein smoothened): 0.191 µM

Structure (SMILES): CN1CC[C@@H](NC(=O)Nc2ccccc2)C[C@@H]1c1nc2ccccc2[nH]1
- Ratio IC50 [4]: > 50
- IC50 (Protein smoothened): 0.103 µM

Structure (SMILES): CN1CC[C@@H](NC(=O)c2ccc3c(c2)OCCO3)C[C@@H]1c1nc2ccccc2[nH]1
- dose excreted [30]: < 5%
- Ratio IC50 [4]: 9
- clearance [27]: > 70 mL/min/kg
- bioavailability [31]: 33%
- IC50 (Protein smoothened): 0.043 µM
- dose excreted [32]: < 5%
- clearance [33]: 18 mL/min/kg
- Fa [34]: > 50%

Structure (SMILES): COc1ccc(NC(=O)N[C@@H]2CCN(C)[C@@H](c3nc4ccccc4[nH]3)C2)cc1
- Ratio IC50 [4]: > 50
- IC50 (Protein smoothened): 0.035 µM

Structure (SMILES): CN1CC[C@@H](NC(=O)Nc2cccc(C#N)c2)C[C@@H]1c1nc2ccccc2[nH]1
- Ratio IC50 [4]: > 50
- IC50 (Protein smoothened): 0.072 µM

Structure (SMILES): CN1CC[C@@H](NC(=O)Nc2ccc3c(c2)OCCO3)C[C@@H]1c1nc2ccccc2[nH]1
- Ratio IC50 [4]: > 50
- IC50 (Protein smoothened): 0.045 µM
